The subject of one data set is polyamine transporter. The experiment in a line: Ratio of IC50 for polyamine transporter deficient […] cells to IC50 for CHO cells. In kind it is cell-based, Cricetulus griseus. The conditions noted are these: chinese hamster, polyamine transporter deficient […] cells and CHO cells; read-out: Ratio IC50. The method in brief: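 The ratio is the IC50 in the polyamine-transport-deficient CHO-MG line (MGBG-resistant after ethylmethanesulfonate mutagenesis) divided by the IC50 in parental CHO cells.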

Data set [1] is described as follows: Inhibition of disc eversion in Drosophila melanogaster imaginal disc cells at 18 uM. The class given is functional. The method in brief:
(§1)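 Larvae are Oregon-R, from eggs laid for 24 h at 25 °C on cornmeal medium with bromophenol blue. About 30 leg imaginal discs per culture are cultured 15 h at 25 °C in 1 mL minimal Robb's medium (pH 7.2) with 1 µg/mL 20-hydroxyecdysone and 18 µM compound. Spermidine at 100 µM is added as competitor where stated.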

A short description of data set [2]: Cytotoxicity against polyamine transporter deficient […] cells. Conditions: Cricetulus griseus. The class given is ADME, cell-based.
The nature of data set [3]: Inhibition of PAT assessed as cytotoxicity against CHO cells. In kind it is cell-based. Conditions: Cricetulus griseus.
A short description of data set [4]: Inhibition of disc eversion in Drosophila melanogaster imaginal disc cells at 18 uM in presence of spermidine. The class given is functional. The method in brief:
as §1

A further data set concerns L1210. The experiment in a line: Cytotoxicity against mouse L1210 cells. In kind it is functional, cell-based.
Data set [5] in a line: Cytotoxicity against Drosophila melanogaster imaginal disc cells by Trypan blue exclusion test. In kind it is cell-based. Put shortly: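 Oregon-R Drosophila melanogaster leg imaginal discs are dissected in Ringer's with 0.1% BSA and cultured 15 h at 25 °C in minimal Robb's medium (pH 7.2). The medium holds 18 µM conjugate and 1 µg/mL 20-hydroxyecdysone. Viability of noneverted disc cells is then judged by Trypan blue exclusion, with everted control discs for comparison.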

Take `CCN(CCCNCCCN)Cc1c2ccccc2cc2ccccc12`: in the data set on polyamine transporter, the selectivity ratio came out at 0.8. The inhibition (in general, the share of the control response that was lost under treatment) at 18 µM in data set [1] was 88.5%; in data set [4], 100%. Also, the IC50 – broadly, the concentration at which inhibition is half-maximal – in data set [2] is 4 µM; in data set [3] it was 5.3 µM; in the data set on L1210 it was 2.2 µM.
For the compound `NCCCCNCc1c2ccccc2cc2ccccc12`, the selectivity ratio in the data set on polyamine transporter is 1. The inhibition at 18 µM in data set [1] was 78.4%; in data set [4] it was 100%. In addition, the IC50 was found to be 7.6 µM in data set [2] and 7.7 µM in data set [3].
On to `CCN(CCCCNCCCCN)Cc1c2ccccc2cc2ccccc12`, for which the selectivity ratio with polyamine transporter came to 1. For the same compound, testing at 18 µM in data set [1] gave an inhibition of 5.5%. Also, in data set [2], inhibition was half-maximal at 21.9 µM (IC50).
On to `CCN(CCCN)Cc1c2ccccc2cc2ccccc12`, for which the selectivity ratio in the data set on polyamine transporter came to 0.9. Moreover, the inhibition at 18 µM in data set [1] turned out to be 75.7%; in data set [4], 90%. Further, the IC50 in data set [2] was determined as 6.6 µM; in data set [3], 7.7 µM; in the data set with L1210 it was 5.1 µM.
With `NCCCNCCCCNCc1c2ccccc2cc2ccccc12`, in the data set with polyamine transporter, the selectivity ratio came to 24. In addition, the Activity entry in data set [5] is on record as “Toxic”. In addition, the inhibition at 18 µM was 73.9% in data set [1] and 23.8% in data set [4]. For the same compound, the figures for the IC50 (in data set [2]; in data set [3]; in the data set with L1210) were 9.5 µM, 0.4 µM and 0.4 µM, respectively.
On to `NCCCNCc1c2ccccc2cc2ccccc12`, for which the selectivity ratio in the data set with polyamine transporter was determined as 1. For the same compound, the values for the inhibition at 18 µM in data set [1] and in data set [4] were 95.2% and 100%, respectively. Also, the IC50 in data set [2] worked out at 2.4 µM; in data set [3], 2.3 µM; in the data set with L1210, 2.2 µM.
As for `NCCCCNCCCCNCc1c2ccccc2cc2ccccc12`, the selectivity ratio with polyamine transporter stood at 148. Moreover, the Activity result in data set [5] is listed as “Toxic”. Also, the inhibition at 18 µM in data set [1] stood at 97.6%; in data set [4], 8.7%. The IC50 in data set [2] was 66.7 µM; in data set [3], 0.45 µM.
In the case of `NCCCNCCCNCc1c2ccccc2cc2ccccc12`, the selectivity ratio in the data set with polyamine transporter is 1.8. The inhibition at 18 µM was found to be 85.4% in data set [1] and 100% in data set [4]. Further, the IC50 in data set [2] is 3.4 µM; in data set [3], 1.9 µM.
On to `NCCCCNCCCNCc1c2ccccc2cc2ccccc12`, for which, in the data set on polyamine transporter, the selectivity ratio amounted to 3.5. The inhibition at 18 µM was determined as 7.8% in data set [1] and 9.9% in data set [4]. The IC50 amounted to 8.8 µM in data set [2], 2.5 µM in data set [3] and 0.7 µM with L1210.
As to `NCCCCNCCCN` [SPERMIDINE], in data set [1], the inhibition at 18 µM stood at 4.8%.

Values taken from ChEMBL document CHEMBL1140719, “A Drosophila model to identify polyamine-drug conjugates that target the polyamine transporter in an intact epithelium” (J Med Chem, 2008).
